Results reported in ChEMBL document CHEMBL1124956, “Renin inhibitors based on dipeptide analogues. Incorporation of the hydroxyethylene isostere at the P2/P3 sites” (J Med Chem, 1990).

Target: T1, Renin (Homo sapiens, UniProt P00797)
T1 sequence (P00797 whole entry): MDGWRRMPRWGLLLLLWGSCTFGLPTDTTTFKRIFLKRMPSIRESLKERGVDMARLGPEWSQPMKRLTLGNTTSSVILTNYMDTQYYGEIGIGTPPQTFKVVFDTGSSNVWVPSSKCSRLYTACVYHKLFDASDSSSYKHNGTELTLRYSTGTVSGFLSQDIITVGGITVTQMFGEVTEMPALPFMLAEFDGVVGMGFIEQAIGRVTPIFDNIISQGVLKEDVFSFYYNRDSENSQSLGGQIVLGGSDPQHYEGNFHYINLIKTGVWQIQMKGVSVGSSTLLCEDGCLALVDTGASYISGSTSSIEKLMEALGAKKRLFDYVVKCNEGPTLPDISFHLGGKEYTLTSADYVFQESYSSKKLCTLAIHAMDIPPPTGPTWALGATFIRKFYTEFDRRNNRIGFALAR
Assay: In vitro inhibitory activity against human renal renin using radioimmunoassay for angiotensin I production
Outline: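 Purified human renin enzyme, assayed in maleate buffer at pH 6.0. The remaining conditions follow a previously published protocol.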

Structure (SMILES) | IC50 [nM]
C=C(C[C@H](O)[C@H](CC1CCCCC1)NC(=O)[C@@H](C[C@H](O)[C@H](Cc1ccccc1)NC(=O)OC(C)(C)C)Cn1ccnn1)C(=O)NCC(C)C | 2700
C=C(C[C@H](O)[C@H](CC1CCCCC1)NC(=O)[C@H](C)C[C@H](O)[C@H](Cc1ccccc1)NC(=O)OC(C)(C)C)C(=O)NCC(C)C | 3000
C=C(C[C@H](O)[C@H](CC1CCCCC1)NC(=O)[C@@H](C[C@@H](O)[C@H](Cc1ccccc1)NC(=O)OC(C)(C)C)Cn1ccnn1)C(=O)NCC(C)C | 95
C=C(C[C@H](O)[C@H](CC1CCCCC1)NC(=O)C(C)CC(O)[C@H](Cc1ccccc1)NC(=O)OC(C)(C)C)C(=O)NCC(C)C (single isomer, unassigned) | 20
C=C(C[C@H](O)[C@H](CC1CCCCC1)NC(=O)C(CCCCCC)CC(O)[C@H](Cc1ccccc1)NC(=O)OC(C)(C)C)C(=O)NCC(C)C (stereo not given in full) | 70
C=CCCC[C@H](C[C@@H](O)[C@H](Cc1ccccc1)NC(=O)OC(C)(C)C)C(=O)N[C@@H](CC1CCCCC1)[C@@H](O)CC(=C)C(=O)NCC(C)C | 1
C=C(C[C@H](O)[C@H](CC1CCCCC1)NC(=O)C(Cc1c[nH]cn1)NC(=O)[C@H](Cc1ccccc1)NC(=O)OC(C)(C)C)C(=O)NCC(C)C (stereo not given in full) | 2
C=C(C[C@H](O)[C@H](CC1CCCCC1)NC(=O)C(CCCC)CC(O)[C@H](Cc1ccccc1)NC(=O)OC(C)(C)C)C(=O)NCC(C)C (stereo not given in full) | 5.5
C=C(C[C@H](O)[C@H](CC1CCCCC1)NC(=O)C(CC(C)C)CC(O)[C@H](Cc1ccccc1)NC(=O)OC(C)(C)C)C(=O)NCC(C)C (stereo not given in full) | 25
C=CCCCC(NC(=O)[C@H](Cc1ccccc1)NC(=O)OC(C)(C)C)C(=O)N[C@@H](CC1CCCCC1)[C@@H](O)CC(=C)C(=O)NCC(C)C (mixture of isomers) | 18
C=CCCCC(C[C@@H](O)[C@H](Cc1ccccc1)NC(=O)OC(C)(C)C)C(=O)N[C@@H](CC1CCCCC1)[C@@H](O)[C@@H](CO)CC(C)C (stereo not given in full) | 12
C=CCCC[C@@H](C[C@@H](O)[C@H](Cc1ccccc1)NC(=O)OC(C)(C)C)C(=O)N[C@@H](CC1CCCCC1)[C@@H](O)CC(=C)C(=O)NCC(C)C | 8
C=C(C[C@H](O)[C@H](CC1CCCCC1)NC[C@H](C)C[C@@H](O)[C@H](Cc1ccccc1)NC(=O)OC(C)(C)C)C(=O)NCC(C)C | > 10000
C=C(C[C@H](O)[C@H](CC1CCCCC1)NC(=O)C(CCCCC)CC(O)[C@H](Cc1ccccc1)NC(=O)OC(C)(C)C)C(=O)NCC(C)C (stereo not given in full) | 19
C=C(C[C@H](O)[C@H](CC1CCCCC1)NC(=O)[C@@H](C)C[C@@H](O)[C@H](Cc1ccccc1)NC(=O)OC(C)(C)C)C(=O)NCC(C)C | 100
CC(C)C[C@H](C[C@@H](O)[C@H](Cc1ccccc1)NC(=O)OC(C)(C)C)C(=O)N[C@@H](CC1CCCCC1)[C@@H](O)[C@@H](CO)CC(C)C | 6
C=C(C[C@H](O)[C@H](CC1CCCCC1)NC(=O)C(C)NC(=O)[C@H](Cc1ccccc1)NC(=O)OC(C)(C)C)C(=O)NCC(C)C (stereo not given in full) | 10
C=C(C[C@H](O)[C@H](CC1CCCCC1)NC(=O)C(CCCC)NC(=O)[C@H](Cc1ccccc1)NC(=O)OC(C)(C)C)C(=O)NCC(C)C (mixture of isomers) | 2
C=C(C[C@H](O)[C@H](CC1CCCCC1)NC(=O)[C@H](C)C[C@@H](O)[C@H](Cc1ccccc1)NC(=O)OC(C)(C)C)C(=O)NCC(C)C | 20
C=C(C[C@H](O)[C@H](CC1CCCCC1)NC(=O)C(CC(C)C)NC(=O)[C@H](Cc1ccccc1)NC(=O)OC(C)(C)C)C(=O)NCC(C)C (stereo not given in full) | 6
